Experiment [1] has as its target Dual specificity protein kinase CLK3 (Homo sapiens, UniProt P49761). Nature of the experiment: Inhibition of CLK3 in human HeLa cells lysate at 50 uM pre incubated for 15 mins followed by ADP acyl phosphate probe addition and measured after 10 mins by LC-MS/MS analysis relative to control. The class given is subcellular. As to conditions: time 25.0 min.
In experiment [2] the target is Dual specificity mitogen-activated protein kinase kinase 5 (Homo sapiens, UniProt Q13163). In words: Inhibition of MAP2K5 in human HeLa cells lysate pre incubated for 15 mins followed by ADP acyl phosphate probe addition and measured after 10 mins by LC-MS/MS analysis. The class given is subcellular.
Experiment [3] has as its target Insulin receptor (Homo sapiens, UniProt P06213). In words: Inhibition of INSR in human HeLa cells lysate at 10 uM pre incubated for 15 mins followed by ADP acyl phosphate probe addition and measured after 10 mins by LC-MS/MS analysis relative to control. As to conditions: time 25.0 min. The class given is subcellular.
For experiment [4], the target named is T1, Serine/threonine-protein kinase TAO2 (Homo sapiens) (UniProt Q9UL54).
T1 sequence (whole entry): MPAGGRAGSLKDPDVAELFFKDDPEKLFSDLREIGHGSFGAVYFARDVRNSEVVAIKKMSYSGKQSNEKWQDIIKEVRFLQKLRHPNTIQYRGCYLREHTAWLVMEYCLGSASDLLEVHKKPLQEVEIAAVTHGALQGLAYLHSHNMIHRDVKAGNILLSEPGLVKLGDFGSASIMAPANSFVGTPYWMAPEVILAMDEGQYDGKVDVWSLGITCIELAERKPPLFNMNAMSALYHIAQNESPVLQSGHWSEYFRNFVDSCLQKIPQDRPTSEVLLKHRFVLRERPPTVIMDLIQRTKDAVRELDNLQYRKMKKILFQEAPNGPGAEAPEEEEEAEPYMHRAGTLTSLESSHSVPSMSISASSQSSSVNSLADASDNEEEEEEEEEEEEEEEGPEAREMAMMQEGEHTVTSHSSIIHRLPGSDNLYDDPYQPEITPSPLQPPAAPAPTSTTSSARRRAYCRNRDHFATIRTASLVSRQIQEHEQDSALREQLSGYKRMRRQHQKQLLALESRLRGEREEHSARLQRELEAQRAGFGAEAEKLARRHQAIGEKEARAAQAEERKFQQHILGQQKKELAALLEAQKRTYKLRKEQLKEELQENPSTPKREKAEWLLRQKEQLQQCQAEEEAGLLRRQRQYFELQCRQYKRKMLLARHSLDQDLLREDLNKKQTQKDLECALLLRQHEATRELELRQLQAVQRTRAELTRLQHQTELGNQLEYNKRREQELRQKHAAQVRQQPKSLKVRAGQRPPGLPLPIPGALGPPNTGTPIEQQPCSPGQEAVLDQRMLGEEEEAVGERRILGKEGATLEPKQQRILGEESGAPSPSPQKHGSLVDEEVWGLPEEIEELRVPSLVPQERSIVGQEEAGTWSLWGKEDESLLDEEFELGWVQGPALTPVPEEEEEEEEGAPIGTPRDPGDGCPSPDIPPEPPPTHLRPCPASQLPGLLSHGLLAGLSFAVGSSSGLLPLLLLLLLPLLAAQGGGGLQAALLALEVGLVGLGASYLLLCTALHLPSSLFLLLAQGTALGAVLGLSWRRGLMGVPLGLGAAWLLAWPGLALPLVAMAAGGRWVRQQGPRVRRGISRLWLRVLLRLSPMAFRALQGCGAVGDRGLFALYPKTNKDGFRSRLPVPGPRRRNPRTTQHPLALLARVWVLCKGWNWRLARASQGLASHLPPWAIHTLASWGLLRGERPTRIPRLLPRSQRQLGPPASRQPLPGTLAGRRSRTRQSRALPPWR
Nature of the experiment: Inhibition of TAO2 in human HeLa cells lysate at 10 uM pre incubated for 15 mins followed by ATP acyl phosphate probe addition and measured after 10 mins by LC-MS/MS analysis relative to control. The class given is subcellular. The conditions noted are these: time 25.0 min.

The target of experiment [5] is Serine/threonine-protein kinase 38 (Homo sapiens, UniProt Q15208). In words: Inhibition of NDR1 in human HeLa cells lysate at 50 uM pre incubated for 15 mins followed by ATP acyl phosphate probe addition and measured after 10 mins by LC-MS/MS analysis relative to control. The class given is subcellular. The conditions noted are these: time 25.0 min.
For experiment [6], the target named is Cyclin-dependent kinase 16 (Homo sapiens, UniProt Q00536). In words: Inhibition of PCTAIRE1 in human HeLa cells lysate at 2 uM pre incubated for 15 mins followed by ADP acyl phosphate probe addition and measured after 10 mins by LC-MS/MS analysis relative to control. Type of experiment: subcellular. The conditions noted are these: time 25.0 min.
Cyclin-dependent kinase 16, sequence (Q00536 whole entry): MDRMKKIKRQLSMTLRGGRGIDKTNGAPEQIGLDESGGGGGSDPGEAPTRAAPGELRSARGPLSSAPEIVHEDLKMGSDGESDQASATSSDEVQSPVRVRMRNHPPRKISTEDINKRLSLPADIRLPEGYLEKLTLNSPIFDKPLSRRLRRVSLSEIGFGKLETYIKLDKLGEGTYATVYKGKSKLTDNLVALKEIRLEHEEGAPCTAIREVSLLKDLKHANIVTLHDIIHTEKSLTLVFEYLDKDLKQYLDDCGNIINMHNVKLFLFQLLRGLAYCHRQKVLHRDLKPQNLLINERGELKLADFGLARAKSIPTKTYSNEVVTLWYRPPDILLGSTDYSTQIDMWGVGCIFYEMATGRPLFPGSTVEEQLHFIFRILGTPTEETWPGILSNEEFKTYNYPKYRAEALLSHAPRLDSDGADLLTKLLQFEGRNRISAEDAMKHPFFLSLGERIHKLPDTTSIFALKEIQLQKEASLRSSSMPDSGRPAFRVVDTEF
Experiment [7] concerns the target Serine/threonine-protein kinase LATS1 (Homo sapiens, UniProt O95835). In words: Inhibition of LATS1 in human HeLa cells lysate pre incubated for 15 mins followed by ATP acyl phosphate probe addition and measured after 10 mins by LC-MS/MS analysis. Type of experiment: subcellular.
Experiment [8] addresses RPS6KA1/RPS6KA2/RPS6KA3 (Homo sapiens, UniProt P51812+Q15349+Q15418). Nature of the experiment: Inhibition of RSK1/2/3 in human HeLa cells lysate at 2 uM pre incubated for 15 mins followed by ATP acyl phosphate probe addition and measured after 10 mins by LC-MS/MS analysis relative to control. The conditions noted are these: time 25.0 min. Type of experiment: subcellular.

Experiment [9] deals with Serine/threonine-protein kinase Aurora (Homo sapiens, UniProt Q96GD4+Q9UQB9+O14965). In words: Inhibition of AurA/AurB/AurC in human HeLa cells lysate at 50 uM pre incubated for 15 mins followed by ATP acyl phosphate probe addition and measured after 10 mins by LC-MS/MS analysis relative to control. As to conditions: time 25.0 min. The class given is subcellular. In a few lines:
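KiNativ-type profiling in HeLa lysate (5 mg/mL total protein). Lysate preincubated 15 min with inhibitor at 50, 10, 2, 0.8 or 0 μM, then ATP or ADP acylphosphate probe added (5 μM final) for 10 min. Reaction stopped with urea and analysed by targeted MS, using up to four fragment ions per kinase peptide-probe conjugate. % inhibition calculated against untreated lysate. Duplicate reactions.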

Experiment [10] deals with Ribosomal protein S6 kinase alpha-1 (Homo sapiens, UniProt Q15418). In words: Inhibition of RSK1 domain 1 in human HeLa cells lysate pre incubated for 15 mins followed by ADP acyl phosphate probe addition and measured after 10 mins by LC-MS/MS analysis. The class given is subcellular.
Ribosomal protein S6 kinase alpha-1, sequence (Q15418 whole entry, the tested form may be a part): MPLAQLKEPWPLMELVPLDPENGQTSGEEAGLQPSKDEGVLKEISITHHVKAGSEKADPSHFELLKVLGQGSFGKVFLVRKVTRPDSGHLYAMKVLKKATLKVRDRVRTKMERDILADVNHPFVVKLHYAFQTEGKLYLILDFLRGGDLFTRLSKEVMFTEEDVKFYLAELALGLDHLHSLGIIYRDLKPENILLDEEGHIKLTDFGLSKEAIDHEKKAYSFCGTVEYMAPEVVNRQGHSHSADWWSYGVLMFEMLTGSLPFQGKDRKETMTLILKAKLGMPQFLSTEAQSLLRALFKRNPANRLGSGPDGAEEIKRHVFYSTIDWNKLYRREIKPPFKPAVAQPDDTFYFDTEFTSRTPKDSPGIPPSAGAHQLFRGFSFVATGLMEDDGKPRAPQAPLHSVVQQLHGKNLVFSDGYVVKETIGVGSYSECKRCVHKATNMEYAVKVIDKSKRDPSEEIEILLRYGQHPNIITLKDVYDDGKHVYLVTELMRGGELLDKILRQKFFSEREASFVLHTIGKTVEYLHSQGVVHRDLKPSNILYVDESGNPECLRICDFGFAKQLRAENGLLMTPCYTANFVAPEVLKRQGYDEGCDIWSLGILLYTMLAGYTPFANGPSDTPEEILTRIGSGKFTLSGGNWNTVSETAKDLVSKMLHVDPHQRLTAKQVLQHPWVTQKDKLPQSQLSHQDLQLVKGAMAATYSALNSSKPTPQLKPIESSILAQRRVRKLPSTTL
In experiment [11] the target is Ribosomal protein S6 kinase alpha-3 (Homo sapiens, UniProt P51812). Nature of the experiment: Inhibition of RSK2 domain 1 active form in human HeLa cells lysate at 50 uM pre incubated for 15 mins followed by ATP acyl phosphate probe addition and measured after 10 mins by LC-MS/MS analysis relative to control. The conditions noted are these: time 25.0 min. Type of experiment: subcellular.
Ribosomal protein S6 kinase alpha-3, sequence (P51812 whole entry, the tested form may be a part): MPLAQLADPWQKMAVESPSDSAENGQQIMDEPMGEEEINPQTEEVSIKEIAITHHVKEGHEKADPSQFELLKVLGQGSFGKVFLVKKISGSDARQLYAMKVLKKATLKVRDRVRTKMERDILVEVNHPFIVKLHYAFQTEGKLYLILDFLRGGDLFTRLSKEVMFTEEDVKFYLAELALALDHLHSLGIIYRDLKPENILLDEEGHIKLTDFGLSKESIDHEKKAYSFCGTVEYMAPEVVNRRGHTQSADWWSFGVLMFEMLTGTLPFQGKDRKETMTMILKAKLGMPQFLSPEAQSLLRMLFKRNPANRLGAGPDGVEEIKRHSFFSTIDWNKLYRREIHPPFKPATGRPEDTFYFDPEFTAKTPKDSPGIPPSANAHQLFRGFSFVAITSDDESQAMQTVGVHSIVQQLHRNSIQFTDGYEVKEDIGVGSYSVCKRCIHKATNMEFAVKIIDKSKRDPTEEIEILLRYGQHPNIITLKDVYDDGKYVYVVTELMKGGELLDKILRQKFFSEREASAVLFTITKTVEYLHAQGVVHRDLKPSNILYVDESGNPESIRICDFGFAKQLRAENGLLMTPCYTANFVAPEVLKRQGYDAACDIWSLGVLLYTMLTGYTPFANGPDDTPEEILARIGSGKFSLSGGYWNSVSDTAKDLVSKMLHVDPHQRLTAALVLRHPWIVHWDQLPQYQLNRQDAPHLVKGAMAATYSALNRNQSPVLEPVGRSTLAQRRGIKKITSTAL

For experiment [12], the target named is Ephrin type-B receptor 4 (Homo sapiens, UniProt P54760). In words: Inhibition of EphB4 in human HeLa cells lysate pre incubated for 15 mins followed by ATP acyl phosphate probe addition and measured after 10 mins by LC-MS/MS analysis. The class given is subcellular.
Experiment [13] can be described thus: Inhibition of MAP3K5/MAP3K6/MAP3K15 in human HeLa cells lysate at 2 uM pre incubated for 15 mins followed by ATP acyl phosphate probe addition and measured after 10 mins by LC-MS/MS analysis relative to control. The conditions noted are these: 25 min, condition cancer.
For experiment [14], the target named is Serine/threonine-protein kinase PLK4 (Homo sapiens, UniProt O00444). In words: Binding affinity to PLK4 (unknown origin) assessed as dissociation constant by ATP-competition binding assay.

As usually defined, the inhibition is the change of the read-out against control, counted positive when it falls. For orientation: IC50 means the concentration needed to halve the response being measured. By Kd is commonly meant the concentration at which binding is half-saturated.

Where only a bound is given, the exact number is not on record here.

Insulin receptor, sequence (P06213 28-758 limits assumed): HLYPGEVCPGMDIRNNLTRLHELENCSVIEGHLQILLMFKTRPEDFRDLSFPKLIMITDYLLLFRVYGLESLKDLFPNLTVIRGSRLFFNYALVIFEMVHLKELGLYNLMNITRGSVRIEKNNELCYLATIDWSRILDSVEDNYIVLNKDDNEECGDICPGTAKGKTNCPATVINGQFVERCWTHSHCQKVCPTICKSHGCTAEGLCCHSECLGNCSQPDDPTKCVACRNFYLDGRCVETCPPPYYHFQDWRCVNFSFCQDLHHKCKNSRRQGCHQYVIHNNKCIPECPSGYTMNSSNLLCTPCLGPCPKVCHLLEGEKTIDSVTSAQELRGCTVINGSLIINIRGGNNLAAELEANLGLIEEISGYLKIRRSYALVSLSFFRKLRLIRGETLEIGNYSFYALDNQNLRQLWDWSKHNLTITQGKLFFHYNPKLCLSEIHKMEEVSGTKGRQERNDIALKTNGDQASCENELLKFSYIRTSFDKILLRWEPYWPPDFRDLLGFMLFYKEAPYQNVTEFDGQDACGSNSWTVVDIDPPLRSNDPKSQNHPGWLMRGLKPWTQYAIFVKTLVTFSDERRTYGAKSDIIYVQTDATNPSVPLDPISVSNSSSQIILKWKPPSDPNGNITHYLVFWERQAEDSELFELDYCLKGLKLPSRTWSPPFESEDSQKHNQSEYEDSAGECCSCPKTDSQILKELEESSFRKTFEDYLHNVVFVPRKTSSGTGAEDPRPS
Insulin receptor, sequence (P06213 763-1382 limits assumed): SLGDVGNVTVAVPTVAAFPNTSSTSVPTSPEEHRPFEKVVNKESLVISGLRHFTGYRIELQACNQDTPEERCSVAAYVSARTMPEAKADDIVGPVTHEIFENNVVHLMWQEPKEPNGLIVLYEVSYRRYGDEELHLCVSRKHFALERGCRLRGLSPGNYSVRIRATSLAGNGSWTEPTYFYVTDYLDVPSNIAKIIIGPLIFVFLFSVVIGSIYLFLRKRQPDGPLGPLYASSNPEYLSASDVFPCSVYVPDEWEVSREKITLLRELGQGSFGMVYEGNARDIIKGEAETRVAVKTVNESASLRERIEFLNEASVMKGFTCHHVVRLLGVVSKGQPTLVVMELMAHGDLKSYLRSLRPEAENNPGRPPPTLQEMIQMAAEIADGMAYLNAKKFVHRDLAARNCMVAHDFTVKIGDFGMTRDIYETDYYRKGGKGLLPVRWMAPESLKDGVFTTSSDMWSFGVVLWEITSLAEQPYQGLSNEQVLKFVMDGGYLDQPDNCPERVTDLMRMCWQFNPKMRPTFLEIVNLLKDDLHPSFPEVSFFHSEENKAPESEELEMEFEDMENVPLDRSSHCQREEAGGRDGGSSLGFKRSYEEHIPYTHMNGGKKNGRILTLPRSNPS
Dual specificity protein kinase CLK3, sequence (P49761 whole entry, looked up): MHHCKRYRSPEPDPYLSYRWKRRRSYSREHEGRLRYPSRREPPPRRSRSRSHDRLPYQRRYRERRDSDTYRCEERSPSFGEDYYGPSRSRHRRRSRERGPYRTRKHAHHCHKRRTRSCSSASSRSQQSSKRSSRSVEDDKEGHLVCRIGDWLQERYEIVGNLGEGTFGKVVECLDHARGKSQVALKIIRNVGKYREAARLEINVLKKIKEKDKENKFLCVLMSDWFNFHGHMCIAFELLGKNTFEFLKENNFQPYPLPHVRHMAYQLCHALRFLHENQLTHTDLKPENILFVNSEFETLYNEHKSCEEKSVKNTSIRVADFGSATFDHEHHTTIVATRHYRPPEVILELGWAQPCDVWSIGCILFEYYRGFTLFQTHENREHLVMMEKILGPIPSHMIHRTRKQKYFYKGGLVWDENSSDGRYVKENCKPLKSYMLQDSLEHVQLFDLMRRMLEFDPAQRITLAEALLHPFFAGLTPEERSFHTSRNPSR
Serine/threonine-protein kinase LATS1, sequence (O95835 whole entry): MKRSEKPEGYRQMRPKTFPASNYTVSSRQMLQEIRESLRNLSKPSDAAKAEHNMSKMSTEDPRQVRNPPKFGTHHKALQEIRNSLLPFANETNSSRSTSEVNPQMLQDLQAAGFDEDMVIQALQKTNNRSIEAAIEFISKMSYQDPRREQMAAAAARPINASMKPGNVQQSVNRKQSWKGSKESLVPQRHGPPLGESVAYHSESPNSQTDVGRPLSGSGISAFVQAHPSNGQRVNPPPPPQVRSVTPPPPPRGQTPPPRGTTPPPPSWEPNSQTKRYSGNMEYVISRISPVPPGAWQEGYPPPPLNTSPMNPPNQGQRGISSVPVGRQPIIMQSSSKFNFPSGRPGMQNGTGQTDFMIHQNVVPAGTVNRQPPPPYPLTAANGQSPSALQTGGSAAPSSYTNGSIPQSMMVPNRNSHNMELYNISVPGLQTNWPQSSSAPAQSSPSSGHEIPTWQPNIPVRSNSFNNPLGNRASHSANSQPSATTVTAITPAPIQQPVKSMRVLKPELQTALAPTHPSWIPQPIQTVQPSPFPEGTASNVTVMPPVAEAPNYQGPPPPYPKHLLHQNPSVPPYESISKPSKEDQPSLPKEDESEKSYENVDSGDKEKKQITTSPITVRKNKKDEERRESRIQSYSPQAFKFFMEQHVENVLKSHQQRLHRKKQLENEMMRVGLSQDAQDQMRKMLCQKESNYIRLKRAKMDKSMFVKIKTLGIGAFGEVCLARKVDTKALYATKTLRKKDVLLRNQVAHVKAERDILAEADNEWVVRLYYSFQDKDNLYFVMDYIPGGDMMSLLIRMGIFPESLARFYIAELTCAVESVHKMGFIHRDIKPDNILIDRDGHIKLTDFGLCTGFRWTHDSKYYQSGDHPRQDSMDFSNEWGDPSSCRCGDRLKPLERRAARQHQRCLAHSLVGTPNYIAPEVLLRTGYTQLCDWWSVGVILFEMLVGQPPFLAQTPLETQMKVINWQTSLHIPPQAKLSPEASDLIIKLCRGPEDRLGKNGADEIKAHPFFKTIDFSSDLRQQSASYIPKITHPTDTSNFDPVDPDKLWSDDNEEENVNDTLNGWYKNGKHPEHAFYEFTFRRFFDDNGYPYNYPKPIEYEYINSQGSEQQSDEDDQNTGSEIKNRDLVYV

Regarding `CCOc1cc(N2CCC(O)CC2)ccc1Nc1ncc2c(n1)N(C)c1ccccc1C(=O)N2C`, the inhibition in experiment [1] was 32.6%; in [3], -8%; in experiment [4] it was 3.3%; in [5], 5.3%; in [6], 17.5%; in experiment [8], 11.6%. The values for the inhibition in [9] and in [11] were 10.2% and 11.5%, respectively. Besides, the 50% inhibitory concentration (IC50) in [2], in experiment [7], in [10] and in experiment [12] was above 50 µM throughout. For the same molecule, in experiment [13], the inhibition at 2 µM turned out to be 2%. For the same molecule, the Kd in experiment [14] came to 0.6 µM.
